The term Kd denotes the free concentration of one partner at which half of the binding sites on the other are occupied at equilibrium, for simple one-to-one binding.

The values below come from PMC4244684 (The Journal of biological chemistry, 2007).

No end group written: not given here.

The assay concerns the target Su(dx) WW4 (Drosophila melanogaster, UniProt Q9Y0H4). Put plainly: ITC binding of peptides to Su. The essentials:
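Cleaved Su(dx) WW4 (GST fusion from E. coli BL21, glutathione-bead purified, PreScission-cleaved, dialysed overnight into ITC buffer) at 15–35 μm in cell; 1–1.5 mm peptide titrated in. Peptide and protein concentrations set by denaturing Trp/Tyr UV absorbance. 50 mm phosphate, 150 mm NaCl, pH 7.4, degassed; 25 °C. Dilution-corrected heats fitted for ΔH and Ka, n fixed at 1.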

Chain of Su(dx) WW4 (Q9Y0H4 515-557): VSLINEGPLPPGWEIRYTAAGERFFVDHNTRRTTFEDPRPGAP

In turn, AKQPPSYEDC [N2] returned a dissociation constant (Kd) of 45 ± 3 µM.

AKQPPSYEDCIK [N1] registered a dissociation constant (Kd) of 45 ± 2 µM.
